Measured values collected from several papers.
Compare with care: the assays were run in different laboratories.

N=c1c2c(-c3ccccc3)c(-c3ccccc3)n(Cc3ccccc3)c2ncn1[C@H]1CC[C@H](O)CC1
clearance (male cynomolgus monkey, plasma; intravenous, 0.5 mg/kg, single dose): 0.6 mL/min/kg

CCC[C@@](N)(CO)CCc1ccc(OCCCCCC(C)C)cc1
C0 (dog, plasma; intravenous, 0.25 mg/kg): 36 nM

O=c1c(O[C@@H]2O[C@H](CO)[C@@H](O)[C@H](O)[C@H]2O)c(-c2ccc(O)cc2)oc2cc(O)cc(O)c12
IC50 (WI-38; cell growth or viability, WST-1): 113 µM

O=C(Nc1ncc([N+](=O)[O-])s1)c1ccccc1O
CC50 (RPE; cell growth or viability; 48 h): ≥ 30 µM

COc1c2ccoc2cc2oc(=O)ccc12
IC50 (WI-38; cell growth or viability, WST-1; 48 h): 86.3 µM

O=C(O)c1cn(Cc2ccc(F)cc2)c2ccccc12
Km (UDP-glucuronosyltransferase 1A10 (UGT1A10, Homo sapiens, UniProt Q9HAW8); enzyme activity, substrate): 38 µM

O=C1Nc2c(C(F)(F)F)cccc2[C@@]1(c1ccc(O)cc1)c1ccc(OC(F)(F)F)cc1
MTD (general toxicity; Sprague-Dawley rat; intravenous): 10 to 20 mg/kg

Cc1cc(C)nc(Nc2ncc(C(=O)NCCc3c(C)[nH]c4ccccc34)cn2)c1
half-life (metabolic stability; dog, liver microsomes; 1 µM): 10 min

O=C1N=C(N2CCCCN2)S/C1=C\c1ccc(F)cc1OC(=O)N1CCCC1
NOAEL (general toxicity; Sprague-Dawley rat; oral, multiple doses): 2000 mg/kg/day

Cc1nc2ccccc2n(-c2ccc([N+](=O)[O-])cc2[N+](=O)[O-])c1=O
CC50 (WI-38; cell growth or viability, MTT; 48 h): 61.2 µM

Cc1cc(NC2CCN(C(=O)OC3CCN(C(=O)/C=C/CN(C)C)C3)CC2)n2ncc(C(C)C)c2n1 (stereo not shown)
MTD (general toxicity; rat; oral, multiple doses, once daily): 6 mg/kg

C#C[C@]1(CO)O[C@@H](n2cnc3c(N)nc(F)nc32)C[C@@H]1O
NOAEL (general toxicity; rat; oral, multiple doses): ≥ 50 mg/kg/day

O=[N+]([O-])c1ccc(Oc2cccc3cccnc23)c([N+](=O)[O-])c1
CC50 (WI-38; cell growth or viability, MTT; 48 h): 243 µM
